Measurements taken from ChEMBL document CHEMBL4316597, “Design, Synthesis, and Biological Evaluation of Itaconic Acid Derivatives as Potential Anti-Influenza Agents” (J Med Chem, 2019).
Calls of active or inactive are those of the source. No cut-off for these calls is given here.

Legend:
Influenza A virus [1] = assay: Antiviral activity against pandemic Influenza A virus A/TW/2235/09 (H1N1) SO4 infected in MDCK cells after 72 hrs by crystal violet-staining based assay; type: functional, organism-based; conditions: A/TW/2235/09 (H1N1) SO4, MDCK
Summary of the method: (§1)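 Cells seeded at 2 × 10^4/well in E10 (DMEM, 10% FBS), 16–24 h at 37 °C/5% CO2, washed with DPBS, then infected at nine-fold TCID50 with or without serial compound concentrations. Influenza is run in MDCK and enterovirus/rhinovirus in RD. Incubated 72 h, fixed in 4% paraformaldehyde, stained with 0.1% crystal violet, and read for cell density. EC50 = 50% CPE inhibition by Reed–Muench; mean ± S.D. of at least three runs.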

MDCK [2] = assay: Cytotoxicity against MDCK cells at 10 uM after 12 to 36 hrs by microscopic analysis; type: cell-based, Canis lupus familiaris; conditions: dog
Summary of the method: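 MDCK cells (2 × 10^5/well) grown 16–24 h, infected with A/WSN/33 at MOI 0.5 for 1 h, rinsed twice with DPBS, then kept in serum-free E0 with 10 μM compound at 37 °C. Cell morphology checked by light microscopy at 12 and 36 h pi. Drug-only and virus-only arms included; three repetitions.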

[3] = Selectivity ratio of CC50 for MDCK cells to EC50 for Influenza A virus A/TW/3446/02 (H3N2); type: toxicity; conditions: dog, read-out: Ratio CC50/EC50
Summary of the method: (§2)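 MDCK cells (2 × 10^4/well, E10, 16–24 h) infected at nine-fold TCID50 with compound for 72 h, 37 °C, 5% CO2. Cells were fixed in 4% paraformaldehyde and stained with crystal violet; EC50 is from Reed–Muench. For CC50, cells had compound alone for 72 h, then MTT 3 h, DMSO, A570, Reed–Muench. SI = CC50/EC50; three independent experiments.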

Enterovirus [4] = assay: Antiviral activity against Rhinovirus 71803 infected in human RD cells after 72 hrs by crystal violet-staining based assay; type: functional, organism-based; conditions: Enterovirus, 71803, RD; summary of the method: as §1
Influenza A virus [5] = assay: Inhibition of viral protein synthesis in Influenza A virus (A/WSN/33) infected in MDCK cells assessed as effect on NS1 protein level at 10 uM measured up to 9 hrs post infection by Western blot analysis; type: functional, organism-based; conditions: A/WSN/1933(H1N1)
Summary of the method: (§3)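 MDCK cells (5 × 10^5/well) infected with A/WSN/33 at MOI 0.1, washed twice, then held in E0 with or without 10 μM compound. Lysed in Triton X-100/deoxycholate buffer, equal protein separated by SDS-PAGE, and immunoblotted for viral proteins with GAPDH as loading control. Time-course harvests up to 9 h pi.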

Influenza A virus [6] = assay: Antiviral activity against pandemic Influenza A virus A/TW/90206/09 (H1N1) SO4 infected in MDCK cells after 72 hrs by crystal violet-staining based assay; type: functional, organism-based; conditions: A/TW/90206/09 (H1N1) SO4, MDCK; summary of the method: as §1
Influenza A virus [7] = assay: Inhibition of viral protein synthesis in Influenza A virus (A/WSN/33) infected in MDCK cells assessed as effect on HA protein level at 10 uM measured up to 9 hrs post infection by Western blot analysis; type: functional, organism-based; conditions: A/WSN/1933(H1N1); summary of the method: as §3
Enterovirus [8] = assay: Antiviral activity against Rhinovirus 71903 infected in human RD cells after 72 hrs by crystal violet-staining based assay; type: functional, organism-based; conditions: Enterovirus, 71903, RD; summary of the method: as §1
Influenza A virus [9] = assay: Antiviral activity against Influenza A virus (A/WSN/33) infected in MDCK cells assessed as reduction in virus-induced cytopathic effect after 72 hrs by crystal violet-staining based assay; type: functional, organism-based; conditions: A/WSN/1933(H1N1); summary of the method: as §1
[10] = Selectivity ratio of CC50 for MDCK cells to EC50 for Influenza A virus A/TW/01061/14; type: toxicity; conditions: dog, read-out: Ratio CC50/EC50; summary of the method: as §2
[11] = Cytotoxicity against MDCK cells assessed as cell death after 72 hrs by MTT assay; type: cell-based, Canis lupus familiaris; conditions: dog
Summary of the method: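 MDCK or RD cells at 2 × 10^4/well in E10, overnight at 37 °C/5% CO2, DPBS wash, then exposed to graded compound concentrations for 72 h. MTT added for 3 h, formazan dissolved in DMSO, absorbance read at 570 nm. CC50 (50% cell death) by Reed–Muench.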

Influenza A virus [12] = assay: Antiviral activity against Influenza A virus (A/WSN/33) infected in MDCK cells at 10 uM added at -1 hrs to 9 hrs post infection and measured after 9 hrs by plaque assay; type: functional, organism-based; conditions: A/WSN/1933(H1N1)
Summary of the method: (§4)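 MDCK monolayers exposed to compound (1 or 10 μM) over windows of −3, −1, 0, 3 or 6 to 9 h pi. A/WSN/33 adsorbed at MOI 0.1 from −1 to 0 h, then removed with a PBS wash. Supernatant taken at 9 h pi and titred by plaque assay, normalised to virus-only (100%). Average of three independent experiments.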

Erythrocyte = assay: Induction of hemagglutination in guinea pig RBC at serial dilution from 50 uM after 1 hr by HAI assay; type: cell-based, Cavia porcellus
Summary of the method: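 Virus titrated on 0.5% guinea pig RBCs to define 1 HA unit; 4 HA units used. Compound two-fold serially diluted from 50 µM and mixed with virus for 30 min at room temperature, or tested without virus for direct agglutination. 0.5% RBCs then added and agglutination scored after 1 h. DMSO/RBC-only and virus-only controls included.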

[13] = Selectivity ratio of CC50 for human RD cells to EC50 for Enterovirus A71 TW/2231/1998; type: toxicity; conditions: read-out: Ratio CC50/EC50
Summary of the method: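 RD cells (2 × 10^4/well, DMEM 10% FBS, 16–24 h) infected with enterovirus at nine-fold TCID50 with compound, 72 h, 37 °C, 5% CO2. Cells were fixed in 4% paraformaldehyde, stained with 0.1% crystal violet, and EC50 taken by Reed–Muench. CC50 came from 72 h exposure of uninfected RD cells, MTT 3 h, A570, Reed–Muench. SI = CC50/EC50; three independent experiments.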

Influenza A virus [14] = assay: Antiviral activity against Influenza A virus (A/WSN/33) infected in MDCK cells at 10 uM added at 6 hrs to 9 hrs post infection and measured after 9 hrs by plaque assay; type: functional, organism-based; conditions: A/WSN/1933(H1N1); summary of the method: as §4
[15] = Selectivity ratio of CC50 for MDCK cells to EC50 for pandemic Influenza A virus A/TW/90206/09 (H1N1) SO4; type: toxicity; conditions: dog, read-out: Ratio CC50/EC50; summary of the method: as §2
Influenza A virus [16] = assay: Antiviral activity against Influenza A virus (A/WSN/33) infected in MDCK cells at 10 uM added at 3 hrs to 9 hrs post infection and measured after 9 hrs by plaque assay; type: functional, organism-based; conditions: A/WSN/1933(H1N1); summary of the method: as §4
[17] = Selectivity ratio of CC50 for MDCK cells to EC50 for Influenza A virus A/TW/00642/14; type: toxicity; conditions: dog, read-out: Ratio CC50/EC50; summary of the method: as §2
MDCK [18] = assay: Inhibition of CRM1 in MDCK cells infected with Influenza A virus (A/WSN/33) assessed as reduction in CRM1-mediated viral protein nuclear export by measuring reduction in NP protein distribution to cytoplasm at 10 uM measured after 9 hrs post infection by IF-staining based microscopy; type: cell-based; conditions: Canis lupus familiaris
Summary of the method: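 MDCK cells grown on coverslips (2 × 10^5/well, 16 h), infected at MOI 0.1 for 1 h, washed, then kept in E0 with test compound (1 or 10 μM) or LMB 10 nM; DMSO 0.05% as mock. Fixed at 9 h pi in 4% paraformaldehyde and immunostained for M1, NP, NS2 or PA (1:50), with Hoechst nuclear stain. Viewed by confocal microscopy at 63×. NP nuclear/cytoplasmic intensity ratio quantified; three independent experiments.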

Which results are given for `C=C(CC(=O)Nc1ccc(F)cc1F)C(=O)Nc1ccc(F)cc1F`?
EC50 (Influenza A virus [1]): 2360 nM; Activity (MDCK [2]): Non-Toxic; selectivity ratio [3]: 18; EC50 (Enterovirus [4]): > 50000 nM; inhibition (Influenza A virus [5]): inactive; EC50 (Influenza A virus [6]): 2980 nM; inhibition (Influenza A virus [7]): inactive; EC50 (Enterovirus [8]): > 50000 nM; EC50 (Influenza A virus [9]): 2840 nM; selectivity ratio [10]: 21; CC50 at 72 h [11]: 84700 nM; Activity (Influenza A virus [12]): Active; Activity (Erythrocyte): Non-Toxic; selectivity ratio [13]: 16; Activity (Influenza A virus [14]): inactive; selectivity ratio [15]: 28; Activity (Influenza A virus [16]): Active; selectivity ratio [17]: 25; inhibition (MDCK [18]): Active
